Results on one compound are retold here after ChEMBL document CHEMBL4049410, “Novel benzimidazolyl tetrahydroprotoberberines: Design, synthesis, antimicrobial evaluation and multi-targeting exploration” (2017).

The test system of one experiment is Micrococcus luteus. Briefly: Antibacterial activity against Micrococcus luteus ATCC 4698 after 24 hrs by two-fold serial dilution assay. It is filed as functional, NCTC 2665. The settings on record: Micrococcus luteus, NCTC 2665, 24 h; read-out: MIC. The gist of the method: (§1)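 Twofold serial broth dilution following NCCLS guidance, with Chloromycin, Norfloxacin and Fluconazole as positive controls. MIC in μM is the lowest concentration giving complete inhibition of visible bacterial or fungal growth.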

The species named for experiment [1] is Bos taurus. Briefly: Induction of calf thymus DNA intercalation assessed as protection of compound quenching from iodide ion by fluorescence assay (reference value: 104.52 L/mol).
For another experiment, the system named is Proteus vulgaris. Briefly: Antibacterial activity against Bacillus proteus ATCC 13315 after 24 hrs by two-fold serial dilution assay. It is filed as functional. The note with it: Proteus vulgaris, ATCC 13315, 24 h; read-out: MIC. The gist of the method:
as §1

The subject of another experiment is Aspergillus flavus. Nature of the experiment: Antifungal activity against Aspergillus flavus after 24 hrs by two-fold serial dilution assay. The note with it: Aspergillus flavus, 24 h; read-out: MIC. It is filed as functional. An outline of the steps:
as §1

Experiment [2] concerns Staphylococcus aureus. Briefly: Antibacterial activity against Staphylococcus aureus ATCC 25923 after 24 hrs by two-fold serial dilution assay. In kind it is functional. The settings on record: Staphylococcus aureus, ATCC 25923, 24 h; read-out: MIC. An outline of the steps: as §1
For experiment [3], the system named is Escherichia coli. Nature of the experiment: Induction of Escherichia coli pBR322 DNA cleavage assessed as conversion of covalently closed circular DNA to open circular form and linear form of DNA by agarose gel electrophoresis method. The gist of the method:
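Supercoiled pBR322 plasmid is incubated with compound at 25, 50 and 75 μM alongside a DNA-only control at 37 °C, pH 7.0. Products are resolved by gel electrophoresis, scoring conversion of Form I to Form II (nicked) and Form III (linear).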

Another experiment concerns Bacillus subtilis. Briefly: Antibacterial activity against Bacillus subtilis after 24 hrs by two-fold serial dilution assay. In kind it is functional. The note with it: Bacillus subtilis, 24 h; read-out: MIC. The gist of the method: as §1
For the next experiment, the system named is Cyberlindnera jadinii. Nature of the experiment: Antifungal activity against Candida utilis after 24 hrs by two-fold serial dilution assay. The note with it: Williopsis jadinii, 24 h; read-out: MIC. It is filed as functional. The gist of the method:
as §1

For the next experiment, the system named is Saccharomyces cerevisiae. Briefly: Antifungal activity against Saccharomyces cerevisiae after 24 hrs by two-fold serial dilution assay. The note with it: Saccharomyces cerevisiae, 24 h; read-out: MIC. In kind it is functional. The gist of the method: as §1
For experiment [4], the species on record is Bos taurus. Briefly: Inhibition of neutral red binding to calf thymus DNA up to 1.4 x 10^-5mol/L by UV-Visible absorption spectroscopy.
The subject of experiment [5] is Escherichia coli. Nature of the experiment: Antibacterial activity against Escherichia coli DH52 after 24 hrs by two-fold serial dilution assay. The note with it: Escherichia coli, DH52, 24 h; read-out: MIC. It is filed as functional. The gist of the method: as §1
In the next experiment the test system is Shigella dysenteriae. Briefly: Antibacterial activity against Shigella dysenteriae after 24 hrs by two-fold serial dilution assay. In kind it is functional. The note with it: Shigella dysenteriae, 24 h; read-out: MIC.
Experiment [6] in a line: Binding affinity to DNA (unknown origin) by UV-Visible absorption spectroscopy. The gist of the method: (§2)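 Calf thymus DNA is held at a fixed concentration, quantified by A260 (ε260 = 6600 L mol⁻¹ cm⁻¹, per phosphate) and checked for A260/A280 > 1.8. It is titrated with increasing compound in Tris-HCl pH 7.4 at 290 K. UV-vis spectra are recorded, following absorbance at 260 nm. The binding constant K is derived from a linear fit (R, SD reported).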

The subject of experiment [7] is Staphylococcus aureus. Briefly: Antibacterial activity against methicillin-resistant Staphylococcus aureus N315 after 24 hrs by two-fold serial dilution assay. The note with it: Staphylococcus aureus, N315, 24 h; read-out: MIC. In kind it is functional.
The subject of another experiment is Pichia norvegensis. Nature of the experiment: Antifungal activity against Candida mycoderma after 24 hrs by two-fold serial dilution assay. In kind it is functional. The settings on record: Pichia norvegensis, 24 h; read-out: MIC. An outline of the steps:
as §1

Experiment [8] is described as follows: Binding affinity to DNA (unknown origin) assessed as hyperchromic effect up to 1.4 x 10^-5mol/L by UV-Visible absorption spectroscopy. An outline of the steps: as §2
For experiment [9], the system named is Escherichia coli. Nature of the experiment: Antibacterial activity against Escherichia coli JM109 after 24 hrs by two-fold serial dilution assay. It is filed as functional. The settings on record: Escherichia coli, JM109, 24 h; read-out: MIC. The gist of the method:
as §1

In a further experiment the test system is Pseudomonas aeruginosa. Nature of the experiment: Antibacterial activity against Pseudomonas aeruginosa after 24 hrs by two-fold serial dilution assay. The settings on record: Pseudomonas aeruginosa, 24 h; read-out: MIC. In kind it is functional. The gist of the method: as §1
In experiment [10] the test system is Staphylococcus aureus. Nature of the experiment: Antibacterial activity against methicillin-resistant Staphylococcus aureus N315 after 15 serial passages by two-fold serial dilution assay. In kind it is functional. An outline of the steps:
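Resistance-development test in MRSA. Cultures were propagated with fresh medium and serially diluted test agent, and the MIC was redetermined every 24 h. Parallel cultures were exposed to 2-fold dilutions of Chloromycin and Norfloxacin as positive controls. MIC was the lowest concentration giving complete growth inhibition.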

The next experiment concerns Salmonella typhi. Nature of the experiment: Antibacterial activity against Bacillus typhi after 24 hrs by two-fold serial dilution assay. It is filed as functional, Salmonella enterica subsp. enterica serovar Typhi. The settings on record: Salmonella enterica, 24 h; read-out: MIC.
The subject of another experiment is Candida albicans. Nature of the experiment: Antifungal activity against Candida albicans ATCC 76615 after 24 hrs by two-fold serial dilution assay. It is filed as functional. The note with it: Candida albicans, ATCC 76615, 24 h; read-out: MIC. The gist of the method:
as §1

Values after ≈ are worked out from the molar mass of the structure shown. Active and inactive are the calls of the source. The calls are words filed in the database; no cut-off is given here.

On to `COc1cc(-c2nc3cc(F)ccc3[nH]2)c2c(c1O)CN1CCc3cc4c(cc3C1C2)OCO4` (stereo unspecified), for which the MIC in the experiment on Micrococcus luteus amounted to 46.4 µM (≈ 21.3 µg/mL); in the experiment with Proteus vulgaris, 69.6 µM (≈ 32 µg/mL); in the experiment with Aspergillus flavus, 58 µM (≈ 26.6 µg/mL); in the experiment with Staphylococcus aureus [2] it was 58 µM (≈ 26.6 µg/mL); in the experiment on Bacillus subtilis, 4.4 µM (≈ 2.02 µg/mL); with Cyberlindnera jadinii it was 14.5 µM (≈ 6.66 µg/mL). In addition, the MIC in the experiment with Saccharomyces cerevisiae amounted to 8.7 µM (≈ 4 µg/mL); in the experiment with Escherichia coli [5] it was 23.2 µM (≈ 10.7 µg/mL); in the experiment with Shigella dysenteriae, 17.4 µM (≈ 7.99 µg/mL); in the experiment on Staphylococcus aureus [7], 17.4 µM (≈ 7.99 µg/mL); in the experiment on Pichia norvegensis, 8.7 µM (≈ 4 µg/mL); in the experiment on Escherichia coli [9] it was 8.7 µM (≈ 4 µg/mL). In addition, the values for the MIC with Pseudomonas aeruginosa, in the experiment on Salmonella typhi and with Candida albicans were 11.6 µM (≈ 5.33 µg/mL), 14.5 µM (≈ 6.66 µg/mL) and 58 µM (≈ 26.6 µg/mL), respectively. The KSV in the experiment filed under Bos taurus [1] was found to be 87.7 L/mol. For the same compound, the Activity entry with Escherichia coli [3] is “Dose-dependent effect”. Further, in the experiment listed under Bos taurus [4], the inhibition entry is “Active”. In [6], this compound registered a K of 2.87 ×10⁴ L/mol. The result (in [8]; in the experiment with Staphylococcus aureus [10]) was Active.

What is called MIC is the least concentration at which growth counts as inhibited.
